The term pEC50 denotes the negative decadic logarithm of the EC50, by convention in mol/L. A word on the pIC50: it is the negative decadic logarithm of the IC50, by convention in mol/L. Usually inhibition stands for how much of the control response was suppressed. Read a high inhibition as strong suppression. What is called Emax is the maximal effect, on the per cent scale that the assay sets.

A short description of series [1]: Anesthetic potency, Concentration for loss of righting reflexes (LORR) in Xenopus tadpoles. It is filed as functional, frog. The essentials:
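Pre-limb bud Xenopus tadpoles (1.5–2 cm), groups of 5–10 in oxygenated 5 mM Tris-HCl pH 7.4, low light; drug from buffer or ethanol stock (final ethanol ≤5 mM). Tipped at 30–40 min; no righting within 5 s = LORR. Pooled groups of 10–20; quantal curves by Waud method; SD reported.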

Series [2] has as its target T1, GABA-A receptor; alpha-1/beta-2/gamma-2 (Homo sapiens, UniProt P14867+P18507+P47870).
T1 sequence (P14867 whole entry): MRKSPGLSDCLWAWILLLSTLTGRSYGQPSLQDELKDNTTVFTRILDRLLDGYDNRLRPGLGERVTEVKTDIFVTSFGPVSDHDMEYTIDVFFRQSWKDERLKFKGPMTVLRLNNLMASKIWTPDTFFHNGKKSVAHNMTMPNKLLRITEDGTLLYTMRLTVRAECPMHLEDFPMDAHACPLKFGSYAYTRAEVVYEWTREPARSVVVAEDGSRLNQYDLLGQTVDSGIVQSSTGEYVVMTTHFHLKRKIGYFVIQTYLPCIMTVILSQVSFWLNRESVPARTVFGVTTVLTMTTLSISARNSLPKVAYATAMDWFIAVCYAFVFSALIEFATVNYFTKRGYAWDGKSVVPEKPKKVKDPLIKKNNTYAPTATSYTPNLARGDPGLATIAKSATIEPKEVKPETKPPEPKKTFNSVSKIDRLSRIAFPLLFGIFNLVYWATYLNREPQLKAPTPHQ
T1 sequence (P47870 whole entry): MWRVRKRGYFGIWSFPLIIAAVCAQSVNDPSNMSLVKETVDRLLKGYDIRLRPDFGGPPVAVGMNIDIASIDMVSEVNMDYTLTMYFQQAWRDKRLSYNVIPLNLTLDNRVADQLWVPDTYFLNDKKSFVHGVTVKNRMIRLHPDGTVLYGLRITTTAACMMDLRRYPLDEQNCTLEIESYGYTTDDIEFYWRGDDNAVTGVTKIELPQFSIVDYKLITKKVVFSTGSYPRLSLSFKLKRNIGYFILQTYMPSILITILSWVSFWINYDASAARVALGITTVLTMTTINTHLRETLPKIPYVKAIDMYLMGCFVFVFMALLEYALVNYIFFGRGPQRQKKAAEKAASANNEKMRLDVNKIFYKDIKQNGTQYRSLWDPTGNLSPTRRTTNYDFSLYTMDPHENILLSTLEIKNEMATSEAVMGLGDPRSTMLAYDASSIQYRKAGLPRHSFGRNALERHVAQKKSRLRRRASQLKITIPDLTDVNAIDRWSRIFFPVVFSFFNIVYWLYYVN
T1 sequence (P18507 whole entry): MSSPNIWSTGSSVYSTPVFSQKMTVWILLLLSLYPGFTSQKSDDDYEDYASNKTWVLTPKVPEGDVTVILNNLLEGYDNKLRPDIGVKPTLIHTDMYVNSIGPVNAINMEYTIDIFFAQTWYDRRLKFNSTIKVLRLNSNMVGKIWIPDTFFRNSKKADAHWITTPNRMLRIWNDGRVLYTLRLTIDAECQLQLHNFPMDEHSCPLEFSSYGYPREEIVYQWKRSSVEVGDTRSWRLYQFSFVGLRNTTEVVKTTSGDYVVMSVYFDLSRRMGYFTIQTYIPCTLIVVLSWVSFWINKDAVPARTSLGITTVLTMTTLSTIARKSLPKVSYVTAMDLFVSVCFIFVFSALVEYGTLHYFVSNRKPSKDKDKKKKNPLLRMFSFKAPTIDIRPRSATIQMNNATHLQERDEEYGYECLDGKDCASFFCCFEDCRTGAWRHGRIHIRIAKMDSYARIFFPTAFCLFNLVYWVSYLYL
In words: Inhibition of currents elicited by GABA at EC5 (6-12 uM). It is filed as functional.

Series [3] has as its target T2, GABA-A receptor; alpha-1/beta-2/gamma-2 (Homo sapiens) (UniProt P14867+P47870+P18507). The series can be described thus: Hill coefficient for enhancement of currents elicited by GABA at EC5 (6-12 uM). In kind it is functional.
For series [4], the target named is T3, GABA-A receptor; anion channel (Rattus norvegicus) (UniProt O09028+P15431+P18506+P18508+P19969+P20236+P23574+P23576+P28471+P28473+P30191+P62813+P63079+P63138+Q91ZM7+Q9ES14). In words: Inhibition of [35S]TBPS binding to rat brain membranes at 100 uM. In kind it is cell membranes. The note with it: Membrane.
For series [5], the target named is T1, GABA-A receptor; alpha-1/beta-2/gamma-2. In words: Enhancement of currents elicited by GABA at EC5 (6-12 uM). In kind it is functional.
The target of series [6] is T2, GABA-A receptor; alpha-1/beta-2/gamma-2 (Homo sapiens). In words: Maximum response for enhancement of currents elicited by GABA at EC5 (6-12 uM). In kind it is functional.
Series [7] shares this target. In words: Maximum activation of Gamma-aminobutyric acid A receptor compared to maximal control GABA current at >320 uM. In kind it is functional.
Series [8] has as its target Nicotinic acetylcholine receptor alpha1/beta1/gamma/delta (Mus musculus, UniProt P02716+P04756+P04760+P09690). In words: Inhibition of recombinant embryonic mouse muscle Nicotinic Acetylcholine Receptor (3 oocytes). It is filed as cell-based, Oocyte. The essentials:
(§1)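 Torpedo or embryonic mouse muscle nAChRs in Xenopus oocytes, two-electrode clamp at -70 mV, 20–22 °C, low-Ca ND-96 (0.3 mM CaCl2) without propylene glycol; drug coapplied 5 s with 10 μM acetylcholine after stable response; fit to single-site inhibition equation; reversibility after 5 min wash.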

The nature of series [9]: Solubility in 0.05 M Tris-HCl buffer, pH 7.4. The note with it: read-out: S. It is filed as physicochemical. The essentials: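 Excess compound shaken 3 h in 0.05 M Tris-HCl pH 7.4, centrifuged 10000g for 3 min, concentration read at 350 nm.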
Series [10] can be described thus: The octanol/water partition coefficient of [3H]azietomidate. In kind it is physicochemical. In outline: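 Octanol/water two-phase mixture shaken in amber vial, settled 12 h, radiolabel partition measured.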
In series [11] the target is T4, Acetylcholine receptor (Torpedo californica, UniProt P02710+P02712+P02714+P02718). In words: (§2) Inhibition of currents when compound wascoapplied with acetylcholine to recombinant Torpedo nAcChoR (from 6 oocytes). It is filed as cell-based, Oocyte. In outline:
as §1

Series [12] addresses T2, GABA-A receptor; alpha-1/beta-2/gamma-2 (Homo sapiens). The series can be described thus: Maximum levels of enhancement of currents from alpha-1-beta-2-gamma-2L-subunit of GABA receptor elicited by low concentrations of GABA. It is filed as functional.
Series [13] deals with T1, GABA-A receptor; alpha-1/beta-2/gamma-2. The series can be described thus: (§3) Direct activation of Gamma-aminobutyric acid A receptor in the absence of GABA. In kind it is functional.
In series [14] the target is GABA-A receptor; anion channel. In words: Inhibition of [35S]TBPS binding to rat brain membranes. It is filed as cell membranes, Membrane.
In series [15] the target is T2, GABA-A receptor; alpha-1/beta-2/gamma-2 (Homo sapiens). The series can be described thus: Maximum activation of Gamma-aminobutyric acid A receptor in the absence of GABA compared to GABA response. It is filed as functional. The essentials:
(§4)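 Oocytes expressing GABA_A receptors, two-electrode clamp at -50 mV, 20–22 °C, ND-96 pH 7.6; drug applied without GABA, stocks in 35% propylene glycol (superfusate ≤170 mM). […] Washout up to 15 min.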

The target in series [16] is T3, GABA-A receptor; anion channel (Rattus norvegicus). In words: Inhibition of [35S]TBPS binding to rat brain membranes at 100 uM (Range = 80-90%). It is filed as cell membranes. The note with it: Membrane.
Series [17] has as its target T1, GABA-A receptor; alpha-1/beta-2/gamma-2. The series can be described thus: Ability to enhance currents from alpha-1-beta-2-gamma-2L-subunit of GABA receptor elicited by low concentrations of GABA. In kind it is functional.
In series [18] the target is T4, Acetylcholine receptor. The series is described as §2. In kind it is functional, cell-based, Oocyte. The essentials:
as §1

The subject of series [19] is Torpedo. The series can be described thus: Concentration that reduced photoincorporation of [3H]azietomidate into the alpha and beta subunits of the nAcChoR in membranes of Torpedo electric organ. In kind it is functional. The essentials: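 Torpedo californica nAChR-rich membranes, 2 mg/mL in Torpedo saline pH 7.0 with 1 mM oxidized glutathione, with 0.9 μM [3H]azietomidate, ± 300 μM carbamylcholine, ± R-etomidate; irradiated at 4 °C, 6 min at 254 nm or 25 min at 365 nm; 8% SDS-PAGE, fluorography, excised bands counted by scintillation.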

A short description of series [20]: Anesthetic potency, Concentration for loss of righting reflexes (LORR) in Rana temporaria. It is filed as functional, frog.
Series [21] has as its target T2, GABA-A receptor; alpha-1/beta-2/gamma-2 (Homo sapiens). The series is described as §3. It is filed as functional. In outline: as §4
For series [22] the target is unchanged. The series can be described thus: Maximum activation of Gamma-aminobutyric acid A receptor in the absence of GABA compared to 1 mM GABA. In kind it is functional. The essentials:
as §4

pEC50, pIC50: −log10 of the molar value. Values after ≈ are worked out from the molar mass of the structure shown.

T4 sequence (P02710 whole entry): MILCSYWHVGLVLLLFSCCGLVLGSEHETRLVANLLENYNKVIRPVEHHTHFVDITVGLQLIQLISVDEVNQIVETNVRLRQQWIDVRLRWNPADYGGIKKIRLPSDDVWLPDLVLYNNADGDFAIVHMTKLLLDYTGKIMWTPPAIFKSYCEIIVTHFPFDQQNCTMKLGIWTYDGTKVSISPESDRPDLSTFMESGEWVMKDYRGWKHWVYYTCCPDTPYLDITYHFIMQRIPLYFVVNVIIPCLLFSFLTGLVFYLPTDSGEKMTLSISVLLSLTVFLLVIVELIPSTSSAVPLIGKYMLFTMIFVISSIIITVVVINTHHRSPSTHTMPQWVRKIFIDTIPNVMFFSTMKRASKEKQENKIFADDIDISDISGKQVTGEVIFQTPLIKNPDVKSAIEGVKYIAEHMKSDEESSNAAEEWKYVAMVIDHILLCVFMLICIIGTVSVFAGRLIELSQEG
T4 sequence (P02712 whole entry): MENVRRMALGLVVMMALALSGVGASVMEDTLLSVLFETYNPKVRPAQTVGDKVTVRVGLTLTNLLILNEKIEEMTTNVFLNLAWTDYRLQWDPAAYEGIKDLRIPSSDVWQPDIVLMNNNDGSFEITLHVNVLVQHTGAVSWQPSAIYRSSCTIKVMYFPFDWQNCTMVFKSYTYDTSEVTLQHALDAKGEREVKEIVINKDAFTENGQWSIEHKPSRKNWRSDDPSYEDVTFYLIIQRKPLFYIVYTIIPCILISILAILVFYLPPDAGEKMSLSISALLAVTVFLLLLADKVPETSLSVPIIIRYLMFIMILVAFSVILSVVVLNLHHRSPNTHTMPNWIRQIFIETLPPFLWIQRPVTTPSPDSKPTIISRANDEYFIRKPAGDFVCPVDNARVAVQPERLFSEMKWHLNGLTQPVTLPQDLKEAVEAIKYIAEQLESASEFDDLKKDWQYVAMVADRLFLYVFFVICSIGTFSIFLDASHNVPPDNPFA
T4 sequence (P02718 whole entry): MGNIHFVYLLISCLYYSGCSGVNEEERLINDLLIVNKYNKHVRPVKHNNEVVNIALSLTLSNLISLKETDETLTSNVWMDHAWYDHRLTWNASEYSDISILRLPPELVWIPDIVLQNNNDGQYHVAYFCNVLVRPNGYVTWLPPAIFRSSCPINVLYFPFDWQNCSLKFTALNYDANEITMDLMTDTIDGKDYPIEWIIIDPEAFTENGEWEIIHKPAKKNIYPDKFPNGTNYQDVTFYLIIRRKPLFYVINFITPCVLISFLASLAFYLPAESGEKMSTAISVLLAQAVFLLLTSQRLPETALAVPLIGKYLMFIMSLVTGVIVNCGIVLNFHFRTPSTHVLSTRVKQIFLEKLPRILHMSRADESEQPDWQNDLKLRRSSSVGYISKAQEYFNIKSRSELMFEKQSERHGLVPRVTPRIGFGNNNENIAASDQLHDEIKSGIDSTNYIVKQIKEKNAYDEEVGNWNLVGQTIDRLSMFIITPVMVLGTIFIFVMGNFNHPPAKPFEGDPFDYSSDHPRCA
T4 sequence (P02714 whole entry): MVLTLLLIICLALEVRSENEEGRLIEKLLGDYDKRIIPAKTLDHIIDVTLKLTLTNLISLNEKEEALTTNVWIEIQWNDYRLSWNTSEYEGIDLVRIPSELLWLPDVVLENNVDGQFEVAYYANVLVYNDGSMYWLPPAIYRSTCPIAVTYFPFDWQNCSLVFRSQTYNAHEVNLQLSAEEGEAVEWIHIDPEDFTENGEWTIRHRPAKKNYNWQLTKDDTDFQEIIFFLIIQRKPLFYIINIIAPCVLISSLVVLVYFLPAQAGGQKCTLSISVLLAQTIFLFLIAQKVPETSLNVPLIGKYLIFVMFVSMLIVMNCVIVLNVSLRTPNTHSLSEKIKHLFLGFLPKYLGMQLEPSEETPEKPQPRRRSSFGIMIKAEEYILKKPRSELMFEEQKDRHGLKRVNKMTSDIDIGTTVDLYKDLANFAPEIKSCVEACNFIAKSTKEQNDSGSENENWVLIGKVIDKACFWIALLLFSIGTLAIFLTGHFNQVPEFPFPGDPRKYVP
Chain of Nicotinic acetylcholine receptor alpha1/beta1/gamma/delta (P04756 whole entry): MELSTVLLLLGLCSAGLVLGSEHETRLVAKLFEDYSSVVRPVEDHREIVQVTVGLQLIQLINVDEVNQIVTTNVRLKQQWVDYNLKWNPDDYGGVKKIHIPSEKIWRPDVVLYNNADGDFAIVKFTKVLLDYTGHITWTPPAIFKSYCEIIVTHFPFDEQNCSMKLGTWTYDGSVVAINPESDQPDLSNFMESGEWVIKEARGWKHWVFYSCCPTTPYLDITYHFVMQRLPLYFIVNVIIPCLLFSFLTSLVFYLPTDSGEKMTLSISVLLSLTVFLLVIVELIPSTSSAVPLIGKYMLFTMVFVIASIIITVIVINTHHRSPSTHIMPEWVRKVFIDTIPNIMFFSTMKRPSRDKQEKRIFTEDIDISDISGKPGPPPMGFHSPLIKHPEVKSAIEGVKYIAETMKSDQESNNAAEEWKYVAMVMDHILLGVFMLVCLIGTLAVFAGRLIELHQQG
Chain of Nicotinic acetylcholine receptor alpha1/beta1/gamma/delta (P09690 whole entry): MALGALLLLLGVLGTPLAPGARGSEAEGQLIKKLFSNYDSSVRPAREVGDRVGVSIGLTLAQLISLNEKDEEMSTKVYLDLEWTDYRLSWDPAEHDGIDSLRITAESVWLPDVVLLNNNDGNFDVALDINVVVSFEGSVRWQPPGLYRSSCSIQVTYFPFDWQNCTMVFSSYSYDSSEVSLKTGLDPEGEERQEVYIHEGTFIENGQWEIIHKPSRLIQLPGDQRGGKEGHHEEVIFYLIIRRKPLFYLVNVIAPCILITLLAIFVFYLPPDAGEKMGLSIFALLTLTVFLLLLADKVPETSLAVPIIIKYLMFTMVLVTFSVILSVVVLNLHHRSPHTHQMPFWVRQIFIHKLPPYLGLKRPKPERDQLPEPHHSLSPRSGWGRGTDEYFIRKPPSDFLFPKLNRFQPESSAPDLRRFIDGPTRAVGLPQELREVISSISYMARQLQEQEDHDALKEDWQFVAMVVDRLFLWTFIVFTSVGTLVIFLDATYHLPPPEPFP
Chain of Nicotinic acetylcholine receptor alpha1/beta1/gamma/delta (P02716 whole entry): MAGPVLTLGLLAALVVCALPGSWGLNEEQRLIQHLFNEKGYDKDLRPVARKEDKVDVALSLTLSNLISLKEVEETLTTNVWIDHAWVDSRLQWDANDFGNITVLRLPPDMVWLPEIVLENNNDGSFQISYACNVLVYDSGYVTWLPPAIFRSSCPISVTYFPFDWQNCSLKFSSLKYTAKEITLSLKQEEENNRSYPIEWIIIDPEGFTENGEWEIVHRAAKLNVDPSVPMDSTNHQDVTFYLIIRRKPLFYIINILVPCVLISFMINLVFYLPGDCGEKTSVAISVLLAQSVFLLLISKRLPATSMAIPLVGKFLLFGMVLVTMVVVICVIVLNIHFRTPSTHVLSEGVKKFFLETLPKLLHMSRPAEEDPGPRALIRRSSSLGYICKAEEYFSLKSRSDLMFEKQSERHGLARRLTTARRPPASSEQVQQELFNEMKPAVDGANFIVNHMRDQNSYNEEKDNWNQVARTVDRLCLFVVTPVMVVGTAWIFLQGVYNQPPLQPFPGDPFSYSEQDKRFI
Chain of Nicotinic acetylcholine receptor alpha1/beta1/gamma/delta (P04760 whole entry): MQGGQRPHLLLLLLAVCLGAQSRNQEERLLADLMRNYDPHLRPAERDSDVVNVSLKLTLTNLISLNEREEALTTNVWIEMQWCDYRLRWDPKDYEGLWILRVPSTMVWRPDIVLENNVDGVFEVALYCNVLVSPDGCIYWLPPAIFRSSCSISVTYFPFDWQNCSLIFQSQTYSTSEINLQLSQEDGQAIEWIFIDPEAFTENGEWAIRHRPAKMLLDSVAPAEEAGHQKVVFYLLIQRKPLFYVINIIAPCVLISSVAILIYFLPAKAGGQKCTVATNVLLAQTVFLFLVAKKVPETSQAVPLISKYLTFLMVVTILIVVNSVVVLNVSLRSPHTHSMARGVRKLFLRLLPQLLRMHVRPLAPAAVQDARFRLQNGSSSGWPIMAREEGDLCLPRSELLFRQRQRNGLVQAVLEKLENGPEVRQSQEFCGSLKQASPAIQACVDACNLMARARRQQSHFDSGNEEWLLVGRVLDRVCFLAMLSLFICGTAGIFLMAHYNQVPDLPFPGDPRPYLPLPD

Consider `C[C@@H](c1ccccc1)n1cncc1C(=O)OCCC1(C)N=N1`, for which the pEC50 was 4.85 in series [1] and 4.70 in series [5]. The same compound showed a negative logarithm of the IC50 (pIC50) in series [2] of 4.18. Also, the nH in [3] is 1.6. For the same compound, the inhibition in series [4] was 60%. Further, the Max response in series [6] amounted to 94%. In series [7], this compound returned an Emax of 0.5%.

For `CC(c1ccccc1)n1cncc1C(=O)OCCC1(C)N=N1` (stereo unspecified) [AZIETOMIDATE], the negative-log IC50 (pIC50) in [8] was 4.60. Further, the solubility in series [9] came out at 540 µM (≈ 161 µg/mL). Further, in [10], the Partition coefficient was 3600.

`C[C@H](c1ccccc1)n1cncc1C(=O)OCCC1(C)N=N1`: the pIC50 is 4.64 in [11], 3.98 in series [2] and 5.31 in series [14]. Besides, the results for the maximal response (Emax) in [12] and in series [15] were 127% and 14%, respectively. Also, the pEC50 in series [1] is 5.66; in series [13], 4.43; in [17], 5.92; in series [5], 5.70. For the same compound, in [3], the nH was 1.5. The inhibition in series [16] was below 90%. The Max response in [6] amounted to 94%.

As for `CCOC(=O)c1cncn1[C@H](C)c1ccccc1` [ETOMIDATE], the maximal effect (Emax) in series [12] amounted to 127%; in series [15], 18%. Further, the negative-log EC50 (pEC50) is 5.64 in series [1] and 5.47 in series [20]. In addition, the nH in [3] came out at 1.2. Besides, the results for the pIC50 in [18] and in series [8] were 4.39 and 4.30, respectively. The same compound yielded a Concentration in [19] of 300 µM. Also, the Max response in series [6] amounted to 110%.

As for `CCOC(=O)c1cncn1[C@@H](C)c1ccccc1` [S-ETOMIDATE], in series [21], the Concentration is 100 µM. In addition, the nH in [3] was 1.9. The compound further displayed an Emax in series [22] of 2.9%. Further, the Max response in series [6] was determined as 110%. The compound also gave a pEC50 in series [20] of 4.24.

Source of the values: ChEMBL document CHEMBL1136745 (J Med Chem, 2003).
